In ChEMBL document CHEMBL1128295 (J Med Chem, 1995):
Several values for one entry are separate records, joined by “and”; a condition that tells them apart may be missing. Equal values may be shown once. Activity calls are given as the source filed them. The calls are words filed in the database; no cut-off is given here.

What was measured:
[1] = biological target: Histamine H1 receptor (Cavia porcellus) (UniProt P31389); assay: Contractile effect on isolated guinea pig ileal segments is a measure of H1 (histamine) receptor agonistic activity relative to histamine.; type: functional
[2] = biological target: Histamine H2 receptor (Cavia porcellus) (UniProt P47747); assay: Histamine H2 receptor agonism activity was determined on the isolated Guinea pig Atrium was determined as Intrinsic activity with respect to Histamine; type: functional
Outline: (§1)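 Spontaneously beating guinea pig right atrium, isometric, resting force 5 mN, (R,S)-metoprolol 300 nM present throughout.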

[3] = biological target: Histamine H1 receptor (Cavia porcellus) (UniProt P31389); assay: H1-Histamine receptor agonism on guinea pig ileum as intrinsic activity given as 1.0 with respect to histamine (paired 't'test; p>0.05).; type: functional, tissue-based
[4] = biological target: Histamine H1 receptor (Cavia porcellus) (UniProt P31389); assay: The H1 receptor-mediated nature of the ileum contractionhas been verified by competition experiments with the H1 receptor antagonist mepyramine; type: functional, tissue-based
[5] = biological target: Histamine H1 receptor (Cavia porcellus) (UniProt P31389); assay: Contractile effect on isolated guinea pig ileal segments by H1 (histamine) receptor agonism.; type: functional
[6] = biological target: Histamine H1 receptor (Cavia porcellus) (UniProt P31389); assay: Contractile effect on isolated guinea pig aorta is a measure of H1 (histamine) receptor agonistic activity relative to histamine; type: functional, tissue-based
Outline: (§2)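 Endothelium-denuded 4–6 mm guinea pig thoracic aortic rings, isometric (preload 10 mN), modified Krebs-Henseleit, 37 °C, 95% O2/5% CO2. […] Cumulative curves with 30 μM corticosterone, 100 μM cimetidine, 0.1 μM (R,S)-propranolol and phentolamine present.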

[7] = biological target: Histamine H1 receptor (Cavia porcellus) (UniProt P31389); assay: H1-Histamine receptor agonism on Guinea pig aorta was evaluated as Intrinsic activity given as 1.0 with respect to histamine (paired 't'test;p>0.05) (SEM 0.01-0.12); type: functional, tissue-based; outline: as §2
[8] = biological target: Histamine H2 receptor (Cavia porcellus) (UniProt P47747); assay: Histamine H2 receptor agonism activity was determined on the isolated Guinea pig Atrium was determined as pD'2; type: functional; outline: as §1
[9] = biological target: Histamine H1 receptor (Cavia porcellus) (UniProt P31389); assay: Contractile effects on guinea pig aorta as histamine H1 receptor agonism; type: functional, tissue-based; outline: as §2
[10] = biological target: Histamine H1 receptor (Cavia porcellus) (UniProt P31389); assay: H1-Histamine receptor agonism on Guinea pig aorta was evaluated as Intrinsic activity given as 1.0 with respect to histamine (paired 't'test;p>0.05); type: functional, tissue-based; outline: as §2
[11] = biological target: Histamine H1 receptor (Cavia porcellus) (UniProt P31389); assay: Contractile effects of compound on the guinea pig aorta as a measure of histamine H1 receptor agonism; f - effect could be antagonized with 1 pM mepyramine added to the bath solution when a plateau was reached.; type: functional, tissue-based; conditions: filed as agonist, in the assay text read “1 µM mepyramine” for “1 pM mepyramine”; outline: as §2
[12] = biological target: Histamine H1 receptor (Cavia porcellus) (UniProt P31389); assay: H1-Histamine receptor agonism on Guinea pig aorta was evaluated as Intrinsic activity given as 1.0 with respect to histamine (paired 't'test;p>0.05)(SEM 0.01-0.12); type: functional, tissue-based
[13] = biological target: Histamine H1 receptor (Cavia porcellus) (UniProt P31389); assay: The H1 receptor-mediated nature of the ileum contractionhas been verified by competition experiments with the H1 receptor antagonist mepyramine;O=effect could be antagonized with 1 uM Mepyramine added to the bath solution when a plateau was rea; type: functional, tissue-based
[14] = biological target: Histamine H1 receptor (Mus musculus) (UniProt P70174); assay: In vivo binding of H1 receptor Agonists measured by binding of [3H]mepyramine to Mouse cerebral cortex at the dosage of ( 3 mg/kg(no. of mice treated=5 ); conditions: at 3 mg/kg
[15] = biological target: Histamine H1 receptor (Mus musculus) (UniProt P70174); assay: In vivo binding of H1 receptor Agonists measured by binding of [3H]mepyramine to Mouse cerebral cortex at the dosage of ( 10 mg/kg(no. of mice treated=5 ); conditions: at 10 mg/kg
[16] = biological target: Histamine H1 receptor (Mus musculus) (UniProt P70174); assay: In vivo binding of H1 receptor Agonists measured by binding of [3H]mepyramine to Mouse cerebral cortex at the dosage of ( 30 mg/kg(no. of mice treated= 5 ); conditions: at 30 mg/kg
[17] = biological target: Histamine H1 receptor (Mus musculus) (UniProt P70174); assay: In vivo binding of H1 receptor Agonists measured by binding of [3H]mepyramine to Mouse cerebral cortex at the dosage of ( 100 mg/kg(no. of mice treated= 3 ); conditions: at 100 mg/kg
[18] = biological target: Histamine H1 receptor (Mus musculus) (UniProt P70174); assay: In vivo binding of H1 receptor Agonists measured by binding of [3H]-Mepyramine to Mouse cerebral cortex at the dosage of ( 300 mg/kg(no. of mice treated= 3 ); conditions: at 300 mg/kg
Cavia porcellus = organism: Cavia porcellus; assay: Relative activity with respect to Histamine on guinea pig ileum..; type: functional
Outline: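 Guinea pig ileum segments (either sex), 1.5 cm, mounted isotonically under 5 mN preload in Tyrode solution with 0.1 μM atropine, 95% O2/5% CO2 gassed, 37 °C. […] Potency is read from graphically analysed concentration–effect curves as geometric means.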

[19] = biological target: Histamine H1 receptor (Cavia porcellus) (UniProt P31389); assay: The H1 receptor-mediated nature of the ileum contractionhas been verified by competition experiments with the H1 receptor antagonist mepyramine; O=effect could be antagonized with 1 uM Mepyramine added to the bath solution when a plateau was re; type: functional, tissue-based
[20] = biological target: Histamine H1 receptor (Cavia porcellus) (UniProt P31389); assay: H1-Histamine receptor agonism on Guinea pig aorta was evaluated as Intrinsic activity given as 1.0 with respect to histamine (paired 't'test;p>0.05) (SEM0.03-0.18); type: functional, tissue-based; outline: as §2

Histamine H2 receptor (Cavia porcellus), sequence (P47747 whole entry): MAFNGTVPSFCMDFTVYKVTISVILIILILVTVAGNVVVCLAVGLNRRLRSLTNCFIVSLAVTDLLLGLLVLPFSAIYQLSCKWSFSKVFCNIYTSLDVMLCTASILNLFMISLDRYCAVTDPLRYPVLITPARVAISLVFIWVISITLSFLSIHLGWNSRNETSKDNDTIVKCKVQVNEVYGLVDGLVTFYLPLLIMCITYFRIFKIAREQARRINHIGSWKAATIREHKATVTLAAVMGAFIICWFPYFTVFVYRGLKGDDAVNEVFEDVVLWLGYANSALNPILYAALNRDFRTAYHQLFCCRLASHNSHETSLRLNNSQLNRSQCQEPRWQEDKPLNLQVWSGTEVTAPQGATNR
Histamine H1 receptor (Mus musculus), sequence (P70174 whole entry, looked up): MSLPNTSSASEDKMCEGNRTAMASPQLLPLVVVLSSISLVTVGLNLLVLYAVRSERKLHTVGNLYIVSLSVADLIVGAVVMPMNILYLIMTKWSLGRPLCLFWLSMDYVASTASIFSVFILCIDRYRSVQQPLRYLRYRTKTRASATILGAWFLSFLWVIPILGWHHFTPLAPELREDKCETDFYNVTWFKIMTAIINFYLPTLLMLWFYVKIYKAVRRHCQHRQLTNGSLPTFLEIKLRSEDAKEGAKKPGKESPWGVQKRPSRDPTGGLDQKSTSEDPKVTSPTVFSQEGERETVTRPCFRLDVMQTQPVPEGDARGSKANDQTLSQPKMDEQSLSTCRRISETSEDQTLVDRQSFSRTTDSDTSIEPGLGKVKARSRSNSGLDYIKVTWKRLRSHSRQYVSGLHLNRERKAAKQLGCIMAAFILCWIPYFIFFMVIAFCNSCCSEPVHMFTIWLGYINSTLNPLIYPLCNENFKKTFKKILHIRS
Histamine H1 receptor (Cavia porcellus), sequence (P31389 whole entry): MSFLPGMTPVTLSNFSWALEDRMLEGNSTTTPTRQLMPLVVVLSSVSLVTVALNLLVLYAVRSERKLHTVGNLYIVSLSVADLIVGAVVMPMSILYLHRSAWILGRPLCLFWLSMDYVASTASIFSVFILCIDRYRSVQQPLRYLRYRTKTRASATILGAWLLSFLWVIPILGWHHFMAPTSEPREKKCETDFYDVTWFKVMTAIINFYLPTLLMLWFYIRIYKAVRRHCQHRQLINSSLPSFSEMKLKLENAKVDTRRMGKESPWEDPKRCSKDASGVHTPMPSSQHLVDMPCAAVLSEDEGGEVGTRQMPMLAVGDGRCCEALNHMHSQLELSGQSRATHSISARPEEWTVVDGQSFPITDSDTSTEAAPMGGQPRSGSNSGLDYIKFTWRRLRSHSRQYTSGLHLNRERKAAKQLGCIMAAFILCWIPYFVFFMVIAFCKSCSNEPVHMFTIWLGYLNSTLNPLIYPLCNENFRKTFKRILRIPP

Row | SMILES | Relative activity [1] | Intrinsic activity [3] | pKb [4] | pD2 [5] | Relative activity [6] | also measured
1 | CNCCc1ccccn1 | 8% | – | – | – | – | –
2 | NCCc1c[nH]c(C(F)(F)F)n1 | 7% | 1 | 9.19 | 5.57 | – | Intrinsic activity [2]: 0.55
3 | NCCc1c[nH]c(-c2ccco2)n1 | 47% | 1 | 9.16 | 6.37 | 23% | Intrinsic activity [2]: 0.36; Intrinsic activity [7]: 0.47; pD'2 [8]: < 3; pKb [9]: 9.28
4 | NCCc1c[nH]c(Cc2cccc(Cl)c2)n1 | 2% | 0.76 | 8.81 | 4.88 | 0.4% | Intrinsic activity [10]: 0.51; pKb [11]: Agonist
5 | COc1cccc(-c2nc(CCN)c[nH]2)c1 | 40% | – | – | – | – | –
6 | NCCc1c[nH]c(-c2csc(Br)c2)n1 | 26% | 1 | 9.04 | 6.11 | 11% | Intrinsic activity [12]: 0.6; pKb [9]: 8.63
7 | NCCc1c[nH]c(-c2cccc(Cl)c2)n1 | 81% | – | – | – | – | –
8 | NCCc1c[nH]c(-c2ccccc2)n1 | 10% and 31% | 1 | 8.87 | 6.2 | 19% | Intrinsic activity [2]: 0.2; Intrinsic activity [10]: 0.86; pD'2 [8]: < 3; pKb [9]: 9.1
9 | NCCc1c[nH]c(-c2cccc(F)c2)n1 | 87% | – | – | – | – | –
10 | NCCc1c[nH]c(-c2cc3ccccc3c3ccccc23)n1 | – | 0 | 4.73 | – | – | –
11 | NCCc1c[nH]c(-c2cccc(OC(F)(F)F)c2)n1 | 54% | 1 | 8.92 | 6.43 | – | –
12 | NCCc1c[nH]cn1 | – | – | 9.09 | 6.7 | – | Intrinsic activity [2]: 1; Intrinsic activity [10]: 1.06
13 | Cc1ncc(CCN)[nH]1 | 15% | – | – | – | – | –
14 | NCCc1c[nH]c(-c2ccc[nH]2)n1 | 14% | 0.93 | 9.03 | 5.86 | 12% | Intrinsic activity [12]: 0.74; pKb [9]: 9.27
15 | NCCc1c[nH]c(-c2ccccc2C(F)(F)F)n1 | < 1% | 0.26 | – | 4.47 | – | pKb [13]: Active
16 | NCCc1c[nH]c(Cc2ccsc2)n1 | 4% | 1 | 8.97 | 5.26 | 0.9% | Intrinsic activity [10]: 0.4; pKb [11]: Agonist

Row | SMILES | Relative activity [1] | Intrinsic activity [3] | pKb [4] | pD2 [5] | Relative activity [6] | also measured
17 | NCCc1c[nH]c(-c2cccc(C(F)(F)F)c2)n1 | 128% | 1 | 9.14 | 6.81 | 94% | Intrinsic activity [2]: 0; Intrinsic activity [10]: 0.8; pD'2 [8]: 3.48; pKb [9]: 9.04; Control [14]: 101%; Control [15]: 122%; Control [16]: 98%; Control [17]: 112%; Control [18]: 129%
18 | NCCc1c[nH]c(Cc2ccc(C(F)(F)F)cc2)n1 | – | 0 | – | – | – | PkB [4]: 4.53
19 | NCCc1c[nH]c(-c2ccsc2)n1 | 66% | 1 | 9.13 | 6.52 | 19% | Intrinsic activity [2]: 0.13; Intrinsic activity [12]: 0.43; pD'2 [8]: < 3; pKb [9]: 9.01
20 | NCCc1nccs1 | 45% | 1 | 9.17 | 6.36 | 18% | Relative activity (Cavia porcellus): 20%; Intrinsic activity [10]: 1.02; pKb [9]: 9.02
21 | NCCc1c[nH]c(Cc2cccc(C(F)(F)F)c2)n1 | < 1% | 0.28 | – | 4.57 | – | pKb [19]: Active
22 | NCCc1c[nH]c(-c2cncc(Br)c2)n1 | 70% | 1 | 9.03 | 6.54 | – | –
23 | NCCc1c[nH]c(-c2cccc(Br)c2)n1 | – | 1 | – | – | – | Intrinsic activity [2]: 0; Intrinsic activity [10]: 0.64
24 | NCCc1c[nH]c(Cc2ccccc2C(F)(F)F)n1 | – | 0 | 3.55 | – | – | –
25 | NCCc1c[nH]c(Cc2ccccc2Cl)n1 | 3% | 0.54 | 8.91 | 5.11 | 0.2% | Intrinsic activity [10]: 0.38; pKb [11]: Agonist
26 | NCCc1c[nH]c(Cc2cccs2)n1 | 3% | 1 | 8.92 | 5.09 | 0.8% | Intrinsic activity [12]: 0.45; pKb [11]: Agonist
27 | NCCc1c[nH]c(-c2ccc3ccccc3c2)n1 | 1% | 0.24 | – | 4.85 | – | pKb [19]: Active
28 | NCCc1c[nH]c(-c2cccc(I)c2)n1 | 96% | 1 | 9.28 | 6.68 | 47% | Intrinsic activity [2]: 0; Intrinsic activity [10]: 0.49; pD'2 [8]: 3.76; pKb [9]: 9.13
29 | Cc1cccc(-c2nc(CCN)c[nH]2)c1 | 15% | 1 | 9.04 | 5.87 | – | –
30 | NCCc1c[nH]c(-c2cccs2)n1 | 46% | 1 | 8.93 | 6.36 | 12% | Intrinsic activity [2]: 0.25; Intrinsic activity [20]: 0.5; pD'2 [8]: < 3; pKb [9]: 8.83
31 | NCCc1c[nH]c(-c2ccc(C(F)(F)F)cc2)n1 | < 1% | 0.24 | – | 4.6 | – | pKb [13]: Active
